According to ChEMBL document CHEMBL1142529:
One block for each molecule: values may come before it.

Columns and labels:
[1] = biological target: T1, Quinolone resistance protein NorA (Staphylococcus aureus) (UniProt P0A0J7); experiment: Inhibition of NorA efflux pump in Staphylococcus aureus 1199B assessed as fold reduction of ciprofloxacin MIC at >100 ug/ml
T1 sequence (whole entry): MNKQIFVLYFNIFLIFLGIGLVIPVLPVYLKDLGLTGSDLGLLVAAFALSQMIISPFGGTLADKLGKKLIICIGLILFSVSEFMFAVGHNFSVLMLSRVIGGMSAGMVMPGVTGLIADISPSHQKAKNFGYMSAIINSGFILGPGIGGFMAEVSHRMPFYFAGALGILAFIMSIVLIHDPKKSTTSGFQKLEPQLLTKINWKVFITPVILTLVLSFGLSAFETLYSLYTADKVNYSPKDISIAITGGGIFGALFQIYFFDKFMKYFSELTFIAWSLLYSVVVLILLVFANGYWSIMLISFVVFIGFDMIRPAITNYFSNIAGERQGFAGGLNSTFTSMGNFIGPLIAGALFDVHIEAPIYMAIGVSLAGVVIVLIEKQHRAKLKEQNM

[2] = biological target: T1, Quinolone resistance protein NorA (Staphylococcus aureus); experiment: Inhibition of NorA efflux pump in Staphylococcus aureus 1199 assessed as fold reduction of ciprofloxacin MIC at >100 ug/ml
Outline: (§1)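 Broth checkerboard synergy in Mueller–Hinton broth with twofold serial dilutions. Each candidate EPI was run at seven concentrations (100–1.56 µg/mL) against ciprofloxacin at 10 concentrations (16–0.03 µg/mL). Incubation was 18 h at 37 °C, and growth was scored visually. The fold drop in ciprofloxacin MIC was read at the stated EPI concentration.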

[3] = biological target: T1, Quinolone resistance protein NorA (Staphylococcus aureus); experiment: Inhibition of NorA efflux pump in Staphylococcus aureus 1199B assessed as fold reduction of ciprofloxacin MIC at 25 ug/ml; outline: as §1
[4] = biological target: T1, Quinolone resistance protein NorA (Staphylococcus aureus); experiment: Inhibition of NorA efflux pump in Staphylococcus aureus 1199 assessed as fold reduction of ciprofloxacin MIC at 25 ug/ml; outline: as §1
[5] = biological target: T1, Quinolone resistance protein NorA (Staphylococcus aureus); experiment: Inhibition of NorA efflux pump in Staphylococcus aureus 1199B assessed as fold reduction of ciprofloxacin MIC at 3.12 ug/ml; outline: as §1
[6] = biological target: T1, Quinolone resistance protein NorA (Staphylococcus aureus); experiment: Inhibition of NorA efflux pump in Staphylococcus aureus 1199 assessed as fold reduction of ciprofloxacin MIC at 3.12 ug/ml; outline: as §1
[7] = biological target: T1, Quinolone resistance protein NorA (Staphylococcus aureus); experiment: Inhibition of NorA efflux pump in Staphylococcus aureus 1199B assessed as fold reduction of ciprofloxacin MIC at 6.25 ug/ml; outline: as §1
[8] = biological target: T1, Quinolone resistance protein NorA (Staphylococcus aureus); experiment: Inhibition of NorA efflux pump in Staphylococcus aureus 1199 assessed as fold reduction of ciprofloxacin MIC at 6.25 ug/ml; outline: as §1
[9] = biological target: T1, Quinolone resistance protein NorA (Staphylococcus aureus); experiment: Inhibition of NorA efflux pump in Staphylococcus aureus 1199B assessed as fold reduction of ciprofloxacin MIC at 100 ug/ml; outline: as §1
[10] = biological target: T1, Quinolone resistance protein NorA (Staphylococcus aureus); experiment: Inhibition of NorA efflux pump in Staphylococcus aureus 1199 assessed as fold reduction of ciprofloxacin MIC at 100 ug/ml; outline: as §1
[11] = biological target: T1, Quinolone resistance protein NorA (Staphylococcus aureus); experiment: Inhibition of NorA efflux pump in Staphylococcus aureus 1199B assessed as fold reduction of ciprofloxacin MIC at 12.5 ug/ml; outline: as §1
[12] = biological target: T1, Quinolone resistance protein NorA (Staphylococcus aureus); experiment: Inhibition of NorA efflux pump in Staphylococcus aureus 1199 assessed as fold reduction of ciprofloxacin MIC at 12.5 ug/ml; outline: as §1
[13] = biological target: T1, Quinolone resistance protein NorA (Staphylococcus aureus); experiment: Inhibition of NorA efflux pump in Staphylococcus aureus 1199B assessed as fold reduction of ciprofloxacin MIC at 1.5 ug/ml; outline: as §1
[14] = biological target: T1, Quinolone resistance protein NorA (Staphylococcus aureus); experiment: Inhibition of NorA efflux pump in Staphylococcus aureus 1199 assessed as fold reduction of ciprofloxacin MIC at 1.5 ug/ml; outline: as §1

Compound: O=C(CCCCc1ccc2c(c1)OCO2)Nc1ccc(C(=O)Nc2ccccc2)cc1
fold change (FC) [1]: 0
fold change (FC) [2]: 0

Compound: N#Cc1cccc(NC(=O)CCCCc2ccc3c(c2)OCO3)c1
fold change (FC) [1]: 0
fold change (FC) [2]: 0

Compound: CC(C)c1cc2c(c(O)c1O)[C@@]1(C(=O)O)CCCC(C)(C)[C@@H]1CC2
fold change (FC) [3]: 2
fold change (FC) [4]: 2

Compound: CCCCNC(=O)/C=C/C=C/c1ccc2c(c1)OCO2
fold change (FC) [9]: 0
fold change (FC) [10]: 0

Compound: O=C(/C=C/C=C/c1ccc2c(c1)OCO2)Nc1ccc2c(c1)OCO2
fold change (FC) [1]: 0
fold change (FC) [2]: 0

Compound: COc1ccc(NC(=O)/C=C/C=C/c2ccc3c(c2)OCO3)cc1
fold change (FC) [1]: 0
fold change (FC) [2]: 0

Compound: CN1CCN(C(=O)/C=C/C=C/c2ccc3c(c2)OCO3)CC1
fold change (FC) [3]: 2
fold change (FC) [4]: 0

Compound: O=C(/C=C/C=C/c1ccc2c(c1)OCO2)Nc1cccc(CO)c1
fold change (FC) [3]: 2
fold change (FC) [4]: 0

Compound: O=C(/C=C/C=C/c1ccc2c(c1)OCO2)N1CCOCC1
fold change (FC) [1]: 0
fold change (FC) [2]: 0

Compound: NC(=O)c1ccc(NC(=O)/C=C/C=C/c2ccc3c(c2)OCO3)cc1
fold change (FC) [3]: 2
fold change (FC) [4]: 0

Compound: O=C(/C=C/C=C/c1ccc2c(c1)OCO2)Nc1ccc(NC(=O)c2ccccc2)cc1
fold change (FC) [5]: 2
fold change (FC) [6]: 0

Compound: O=C(/C=C/C=C/c1ccc2c(c1)OCO2)Nc1ccc(C(=O)Nc2ccccc2)cc1
fold change (FC) [3]: 4
fold change (FC) [5]: 2
fold change (FC) [4]: 0
fold change (FC) [6]: 0

Compound: CCCNC(=O)/C=C/C=C/c1ccc2c(c1)OCO2
fold change (FC) [1]: 0
fold change (FC) [2]: 0

Compound: O=C(/C=C/C=C/c1ccc2c(c1)OCO2)Nc1ccc(CO)cc1
fold change (FC) [7]: 2
fold change (FC) [8]: 0

Compound: CC(=O)Nc1cccc(NC(=O)/C=C/C=C/c2ccc3c(c2)OCO3)c1
fold change (FC) [11]: 4
fold change (FC) [7]: 2
fold change (FC) [12]: 2
fold change (FC) [8]: 0

Other lines, results leading:

fold change (FC) [1]: 0
fold change (FC) [2]: 0
Compound: N#CCc1ccccc1NC(=O)/C=C/C=C/c1ccc2c(c1)OCO2

fold change (FC) [3]: 2
fold change (FC) [4]: 0
Compound: CC[C@@H](CO)NC(=O)/C=C/C=C/c1ccc2c(c1)OCO2

fold change (FC) [5]: 2
fold change (FC) [6]: 0
Compound: O=C(/C=C/C=C/c1ccc2c(c1)OCO2)Nc1ccc2ncsc2c1

fold change (FC) [3]: 2
fold change (FC) [4]: 0
Compound: N#Cc1ccc(NC(=O)/C=C/C=C/c2ccc3c(c2)OCO3)cc1

fold change (FC) [3]: 2
fold change (FC) [4]: 2
Compound: CC(C)N(C(=O)/C=C/C=C/c1ccc2c(c1)OCO2)C(C)C

fold change (FC) [3]: 2
fold change (FC) [4]: 0
Compound: N#CCc1ccc(NC(=O)/C=C/C=C/c2ccc3c(c2)OCO3)cc1

fold change (FC) [3]: 4
fold change (FC) [7]: 2
fold change (FC) [4]: 2
fold change (FC) [8]: 0
Compound: CC(=O)Nc1ccc(NC(=O)/C=C/C=C/c2ccc3c(c2)OCO3)cc1

fold change (FC) [11]: 2
fold change (FC) [12]: 0
Compound: O=C(/C=C/C=C/c1ccc2c(c1)OCO2)NCC(O)c1ccccc1 (stereo not given)

fold change (FC) [1]: 0
fold change (FC) [2]: 0
Compound: Cc1ccccc1NC(=O)/C=C/C=C/c1ccc2c(c1)OCO2

fold change (FC) [3]: 2
fold change (FC) [4]: 0
Compound: O=C(/C=C/C=C/c1ccc2c(c1)OCO2)Nc1ccccc1CO

fold change (FC) [3]: 2
fold change (FC) [4]: 0
Compound: CCN(CC)C(=O)/C=C/C=C/c1ccc2c(c1)OCO2

fold change (FC) [1]: 0
fold change (FC) [2]: 0
Compound: CC(C)CNC(=O)CCCCc1ccc2c(c1)OCO2

fold change (FC) [3]: 4
fold change (FC) [4]: 2
Compound: COC(=O)[C@H]1[C@H]2C[C@@H]3c4[nH]c5cc(OC)ccc5c4CCN3C[C@H]2C[C@@H](OC(=O)c2cc(OC)c(OC)c(OC)c2)[C@@H]1OC

fold change (FC) [7]: 4
fold change (FC) [13]: 2
fold change (FC) [8]: 0
fold change (FC) [14]: 0
Compound: N#Cc1cccc(NC(=O)/C=C/C=C/c2ccc3c(c2)OCO3)c1

fold change (FC) [7]: 2
fold change (FC) [8]: 2
Compound: O=C(/C=C/C=C/c1ccc2c(c1)OCO2)Nc1nc2ccccc2s1

fold change (FC) [3]: 4
fold change (FC) [7]: 2
fold change (FC) [4]: 2
fold change (FC) [8]: 0
Compound: CC(=O)Nc1ccccc1NC(=O)/C=C/C=C/c1ccc2c(c1)OCO2

fold change (FC) [3]: 2
fold change (FC) [4]: 0
Compound: CC(C)NC(=O)/C=C/C=C/c1ccc2c(c1)OCO2

fold change (FC) [3]: 2
fold change (FC) [4]: 0
Compound: CC(C)CNC(=O)/C=C/C=C/c1ccc2c(c1)OCO2

fold change (FC) [11]: 2
fold change (FC) [12]: 2
Compound: O=C(/C=C/C=C/c1ccc2c(c1)OCO2)Nc1ccccc1

fold change (FC) [1]: 0
fold change (FC) [2]: 0
Compound: CC[C@H](CO)NC(=O)/C=C/C=C/c1ccc2c(c1)OCO2
